The subject of data set [1] is CSF Aβ40. Particulars: multiple-ascending doses over 28 days, healthy subjects ref 32; cited from earlier work.
For the next data set, the system named is Aβ42. Particulars: cited from earlier work.
Another data set has as its system Aβ38. The note with it: cited from earlier work.
Another data set has as its system Aβ37. Particulars: cited from earlier work.
Data set [2] relates to Aβ42, Aβ40, Aβ37 and Aβ38. Particulars: cited from earlier work.
For a further data set, the system named is CSF Aβ37. Kind of data set: PK/PD indirect-response model, CSF Aβ37. It is filed as in vivo, human. The method, boiled down: (§1)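 Population PK/PD fit in NONMEM (FOCE with interaction) for healthy adults. Inputs: serial CSF via lumbar catheter, 2 h predose to 36 h after one fasted oral 150 or 300 mg dose; single lumbar punctures at baseline and day 14 in 40–360 mg q.d. cohorts. Fixed two-compartment PK gave individual plasma concentrations. Indirect-response model: sigmoid inhibition (Aβ40/42) or stimulation (Aβ37/38) of production, with kout turnover. Fixed placebo-drift terms.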

The nature of data set [3]: Plasma pharmacokinetics, B7991001 single-ascending dose incl. food effect. It is filed as in vivo, human. The note with it: 120 mg fed vs fasted.
A further data set deals with CSF Aβ38. Nature of the data set: PK/PD indirect-response model, CSF Aβ38. It is filed as in vivo, human. Put shortly:
as §1

Data set [4] deals with CSF Aβ40. Nature of the data set: PK/PD indirect-response model, CSF Aβ40. It is filed as in vivo, human. The method, boiled down: as §1
Data set [5] in a line: Plasma and CSF pharmacokinetics, B7991002 multiple dose. It counts as in vivo, human. Particulars: for PF-06648671 concentration in CSF, mean: day 14, nonelderly.
A further data set concerns Notch. The note with it: cell-based assays ref 36; cited from earlier work.
The nature of data set [6]: Safety/tolerability, B7991002 multiple-ascending dose study. It is filed as in vivo, human. The note with it: doses up to 360 mg q.d. for up to 14 days, healthy young and elderly subjects. The method, boiled down:
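Healthy subjects aged 18–55 and elderly subjects aged 65–85 took oral doses once daily for 14 days, with about 10 per cohort and placebo control. Dosing was fasted on days 1, 7 and 14, otherwise >1 h from breakfast. Investigators recorded adverse events with severity and causality, plus laboratory tests, physical examinations, ECG monitoring and vital signs.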

For the next data set, the system named is CSF Aβ42. Nature of the data set: PK/PD indirect-response model, CSF Aβ42. It is filed as in vivo, human. The method, boiled down:
as §1

The subject of data set [7] is Aβ42 within the brain and CSF. Particulars: acute oral administration ref 36; cited from earlier work.
Another data set has as its system plasma Aβ. Nature of the data set: Plasma Aβ levels after single doses. It is filed as in vivo, human. The note with it: following single doses.
Where [8] appears, read: multiple-ascending doses over 28 days, healthy subjects ref 32.
[9] abbreviates: single dosing, healthy subjects ref 33.

Converted amounts (≈) assume the structure as drawn.

As for `CNc1nc(Nc2ccc(-n3cnc(C)n3)c(OC)c2)nc2c1CC[C@H]2c1ccc(F)cc1` [BMS‐932481], the “Decrease in CSF Aβ40” value in the data set with CSF Aβ40 [1] was no more than 74%. Moreover, the “Decrease in CSF Aβ42” value with Aβ42 (setting [8]) is reported as “up to 77%”. In addition, the “Decrease in Aβ42” value in the data set on Aβ42 (setting [9]) was “up to 50%”. For the same molecule, in the data set with Aβ38 (setting [8]), the “Increase in CSF Aβ38” value was no more than 69%. Moreover, in the data set on Aβ38 (setting [9]), the “Increase in Aβ38” value is no more than 2 fold. Besides, the “Increase in CSF Aβ37” value in the data set on Aβ37 (setting [8]) is on record as “up to 545%”. Also, in the data set on Aβ37 (setting [9]), the “Increase in Aβ37” value is “up to 12 fold”.
As to `COc1nc(/C=C/c2nc3n(n2)CCC[C@H]3c2ccccc2C(F)(F)F)ccc1-n1cnc(C)c1` [E2212], the “Decrease in Aβ42 AUC0–24 hours values” in the data set with Aβ42 (single-ascending doses ref 35) was “up to 44.1%”.
For the molecule `Cc1cn(-c2ccc3n(c2=O)CCN([C@@H](C)[C@@H]2CC[C@H](c4cc(F)c(Cl)cc4C(F)(F)F)O2)C3=O)cn1` [PF-06648671, 2‐[(1S)‐1‐{(2S,5R)‐5‐[4‐chloro‐5‐fluoro‐2‐(trifluoromethyl)phenyl]tetrahydrofuran‐2‐yl}ethyl]‐7‐(4‐methyl‐1H‐imidazol‐1‐yl)‐3,4‐dihydro‐2H‐pyrido[1,2‐a]pyrazine‐1,6‐dione], in [2], the “Effect on Aβ species in cell-based assays” value is “reduced Aβ42 and Aβ40, with concomitant increases in Aβ37 and Aβ38”. In addition, the EC50 in the data set with CSF Aβ37 (Homo sapiens, read-out: EC50, plasma concentration at half Emax, Aβ37) amounted to 1.28 µg/mL (≈ 2.38 µM); in the data set with CSF Aβ38 (Homo sapiens, read-out: EC50, plasma concentration at half Emax, Aβ38), 1.77 µg/mL (≈ 3.28 µM). For the same molecule, the “Emax, maximum response achievable, Aβ37” value with CSF Aβ37 (PK/PD model estimate) was 5.63. The “k out, first-order turnover constant of Aβ37” value with CSF Aβ37 (PK/PD model estimate) is 0.0964 h⁻¹. The “Predicted increase in CSF Aβ37” value in the data set on CSF Aβ37 (steady state, within simulated dose ranges) is listed as no more than 500%. For the same molecule, the “Delay of median Tmax with food” value in data set [3] amounted to 3 h. Also, the “k out, first-order turnover constant of Aβ38” value with CSF Aβ38 (PK/PD model estimate) is 0.144 h⁻¹. Also, the “Emax, maximum response achievable, Aβ38” value in the data set with CSF Aβ38 (PK/PD model estimate, large uncertainty) is 0.869. Further, the IC50 in the data set with CSF Aβ40 [4] (Homo sapiens, read-out: IC50, plasma concentration at half Imax, Aβ40) was determined as 1.23 µg/mL (≈ 2.28 µM); in the data set on CSF Aβ42 (Homo sapiens, read-out: IC50, plasma concentration at half Imax, Aβ42) it was 0.421 µg/mL (≈ 0.781 µM). The “Imax, maximum inhibition achievable, Aβ40” value in the data set on CSF Aβ40 [4] (PK/PD model estimate) is 0.725. The “k out, first-order turnover constant of Aβ40” value with CSF Aβ40 [4] (PK/PD model estimate) was 0.0835 h⁻¹. In addition, the “Dose predicted to achieve an average 50% reduction in CSF Aβ40” value in the data set on CSF Aβ40 [4] (steady state, PK/PD model) is 250 mg q.d. In addition, the “PF-06648671 concentration in CSF, mean” value in [5] (40 mg q.d., CV 81%) amounted to 3.49 ng/mL; in [5] (360 mg q.d., CV 31%), 27.85 ng/mL. In addition, the CSF penetration entry in data set [5] (CSF:plasma ratio at day 14 about equal to unbound fraction) is given as “excellent CSF penetration”. Moreover, in the data set with Notch, the “Effect on cleavage of Notch or other substrates” value is “without inhibiting the cleavage of Notch or other substrates”. The Safety profile result in data set [6] is “good safety profile”. Moreover, the “Predicted reduction in CSF Aβ42 levels” value was 50% with CSF Aβ42 (75 mg) and 65% in the data set on CSF Aβ42 (300 mg). Further, the “Imax, maximum inhibition achievable, Aβ42” value in the data set on CSF Aβ42 (PK/PD model estimate) was 0.744. For the same molecule, in the data set with CSF Aβ42 (PK/PD model estimate), the “k out, first-order turnover constant of Aβ42” value was 0.121 h⁻¹. Further, the “Dose predicted to achieve an average 50% reduction in CSF Aβ42” value in the data set on CSF Aβ42 (steady state, PK/PD model) was 75 mg q.d. For the same molecule, the “Effect on Aβ42 in animals” value in data set [7] was “reduced Aβ42 within the brain and CSF”. Further, in the data set with plasma Aβ, the “Rebound effect of plasma Aβ levels over baseline” value was “no rebound effect of plasma Aβ levels over baseline was observed”.

The record behind these values is PMC6977340 (Clinical Pharmacology and Therapeutics, 2019).
